# Experimental data as given in ChEMBL document CHEMBL2413060, “Synthesis, biological evaluation and molecular docking studies of some pyrimidine derivatives” (2013).
# Tests used:
# Assay type in all cases: functional
# [1] = test system: Pseudomonas aeruginosa; assay: Antibacterial activity against Pseudomonas aeruginosa ATCC 9027 after 24 hrs by two-fold serial dilution method; settings: ATCC 9027, 24 h
# Method in brief: (§1)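 Two-fold serial broth dilution in sterile nutrient broth at 500, 250, 125, 62.5, 31.25, 15.63, 7.82 and 3.91 µg/ml, with dimethylformamide ≤2.5%. Organisms were pre-grown 24 h in broth, and 0.1 ml inoculum was added per 5 ml tube. Tubes were incubated at 37°C, 24 h for bacteria and 48 h for fungi. MIC was taken as the lowest concentration giving no turbidity.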
# [2] = test system: Candida albicans; assay: Antifungal activity against Candida albicans ATCC 2091 after 48 hrs by two-fold serial dilution method relative to clotrimazole
# [3] = test system: Candida albicans; assay: Antifungal activity against Candida albicans ATCC 2091 after 48 hrs by two-fold serial dilution method; settings: ATCC 2091, 48 h; method in brief: as §1
# [4] = test system: Pseudomonas aeruginosa; assay: Antibacterial activity against Pseudomonas aeruginosa ATCC 9027 assessed as diameter of inhibition zone at 1 mg/ml after 24 hrs by cup diffusion method (reference value: 16 mm); settings: ATCC 9027, 24 h, read-out: DIZ
# [5] = test system: Staphylococcus aureus; assay: Antibacterial activity against Staphylococcus aureus ATCC 6538P assessed as diameter of inhibition zone at 1 mg/ml after 24 hrs by cup diffusion method (reference value: 15 mm); settings: read-out: DIZ
# [6] = test system: Shigella flexneri; assay: Antibacterial activity against Shigella flexneri ATCC 15391 assessed as diameter of inhibition zone at 1 mg/ml after 24 hrs by cup diffusion method (reference value: 17 mm); settings: ATCC 15391, 24 h, read-out: DIZ
# [7] = test system: Candida albicans; assay: Antifungal activity against Candida albicans ATCC 2091 assessed as diameter of inhibition zone at 1 mg/ml after 48 hrs by cup diffusion method (reference value: 22 mm); settings: ATCC 2091, 48 h, read-out: DIZ
# [8] = test system: HOP-92; assay: Cytotoxicity against human HOP92 cells assessed as growth inhibition at 10 uM; settings: read-out: GI
# [9] = test system: Shigella flexneri; assay: Antibacterial activity against Shigella flexneri ATCC 15391 after 24 hrs by two-fold serial dilution method; settings: ATCC 15391, 24 h; method in brief: as §1
# [10] = test system: Staphylococcus aureus; assay: Antibacterial activity against Staphylococcus aureus ATCC 6538P after 24 hrs by two-fold serial dilution method; method in brief: as §1
# [11] = test system: Pseudomonas aeruginosa; assay: Antibacterial activity against Pseudomonas aeruginosa ATCC 9027 after 24 hrs by two-fold serial dilution method relative to ofloxacin
# [12] = test system: Shigella flexneri; assay: Antibacterial activity against Shigella flexneri ATCC 15391 after 24 hrs by two-fold serial dilution method relative to ofloxacin
# [13] = test system: HOP-62; assay: Cytotoxicity against human HOP62 cells assessed as growth inhibition at 10 uM; settings: read-out: GI
# [14] = test system: HCC 2998; assay: Cytotoxicity against human HCC2998 cells assessed as growth inhibition at 10 uM; settings: read-out: GI
Compound,MIC [1] [µg/mL],Activity [2] [%],MIC [3] [µg/mL],zone of inhibition at 1000 µg/mL [4] [mm],zone of inhibition at 1000 µg/mL [5] [mm],zone of inhibition at 1000 µg/mL [6] [mm],zone of inhibition at 1000 µg/mL [7] [mm],inhibition of growth at 10 µM [8] [%],MIC [9] [µg/mL],MIC [10] [µg/mL],Activity [11] [%],Activity [12] [%],inhibition of growth at 10 µM [13] [%],inhibition of growth at 10 µM [14] [%]
CCOC(=O)CC(=N)N(NC(=O)CC#N)c1nc(-c2ccccc2)c(C#N)c(=O)n1C,125,60,125,–,–,–,–,–,–,–,–,–,–,–
Cn1c(-n2[nH]c3c(c2=O)C(=O)CC(=O)O3)nc(-c2ccco2)c(C#N)c1=O,–,–,–,16,15,17,22,–,–,–,–,–,–,–
Cn1c(=O)c(C#N)c(-c2ccccc2)n2c(CC#N)nnc12,–,–,–,17,15,19,22,–,–,–,–,–,–,–
N#Cc1c(Cl)nc(SCC2CO2)nc1-c1ccco1 (configuration not stated),–,–,–,17,15,18,22,–,–,–,–,–,–,–
N#Cc1c(-c2ccco2)nc(SCC2CO2)nc1N1CCOCC1 (configuration not stated),–,–,–,16,15,17,22,–,–,–,–,–,–,–
N#Cc1c(-c2ccco2)nc(SCC(O)CN2CCOCC2)nc1N1CCOCC1 (configuration not stated),125,60,125,18,15,17,25,–,–,–,–,–,–,–
N#Cc1c(-c2ccccc2)nc(SCC2CO2)[nH]c1=O (configuration not stated),–,–,–,16,15,22,22,41.5,125,–,–,–,–,–
N#Cc1c(-c2ccc([N+](=O)[O-])cc2)nc(SCC2CO2)[nH]c1=O (configuration not stated),–,–,–,17,15,17,22,–,–,–,–,–,–,–
N#Cc1c(-c2ccco2)nc(SCC2CO2)[nH]c1=O (configuration not stated),125,62,125,18,18,24,25,–,125,125,50,60,–,–
N#Cc1c(-c2ccccc2)nc(SCC(O)CN2CCOCC2)[nH]c1=O (configuration not stated),–,–,–,16,15,18,22,–,–,–,–,–,–,–
N#Cc1c(-c2ccco2)nc(SCC(O)CN2CCOCC2)[nH]c1=O (configuration not stated),–,–,–,16,15,18,22,–,–,–,–,–,–,–
N#Cc1c(Cl)nc(=S)[nH]c1-c1ccccc1,125,–,–,18,15,22,22,48.5,125,–,–,–,47.4,–
N#Cc1c(Cl)nc(=S)[nH]c1-c1ccc([N+](=O)[O-])cc1,–,–,–,16,15,17,22,–,–,–,–,–,–,–
N#Cc1c(Cl)nc(=S)[nH]c1-c1ccco1,62.5,–,–,18,15,17,22,–,–,–,–,–,49.6,–
N#Cc1c(N2CCOCC2)nc(=S)[nH]c1-c1ccc([N+](=O)[O-])cc1,–,–,–,16,15,18,22,–,–,–,–,–,–,–
N#Cc1c(N2CCCCC2)nc(=S)[nH]c1-c1ccc([N+](=O)[O-])cc1,–,–,–,17,15,23,22,–,125,–,60,60,–,–
N#Cc1c(N2CCCCC2)nc(=S)[nH]c1-c1ccco1,–,–,–,16,18,17,22,–,–,125,–,–,–,–
N#Cc1c(N2CCN(Cc3ccccc3)CC2)nc(=S)[nH]c1-c1ccccc1,125,–,–,18,15,20,22,–,125,–,60,60,–,–
N#Cc1c(N2CCN(Cc3ccccc3)CC2)nc(=S)[nH]c1-c1ccc([N+](=O)[O-])cc1,–,–,–,16,15,17,22,–,–,–,–,–,–,71.8
N#Cc1c(N2CCN(Cc3ccccc3)CC2)nc(=S)[nH]c1-c1ccco1,125,75,125,20,18,17,29,–,–,3.91,–,–,–,–
COc1ccc(NC(=O)CSc2nc(-c3ccccc3)c(C#N)c(=O)[nH]2)cc1,–,–,–,16,15,20,22,–,125,–,–,60,–,–
COc1ccc(NC(=O)CSc2nc(-c3ccco3)c(C#N)c(=O)[nH]2)cc1,–,–,–,16,15,20,23,–,125,–,–,60,–,–
Cn1c(N2CCN(Cc3ccccc3)CC2)nc(-c2ccco2)c(C#N)c1=O,–,–,–,17,15,17,22,–,–,–,–,–,–,–
Cn1c(-n2[nH]c3c(c2=O)C(=O)CC(=O)O3)nc(-c2ccccc2)c(C#N)c1=O,125,–,–,19,15,17,22,–,–,–,–,–,–,–
CC1(C)S[C@@H]2[C@H](NC(=O)[C@H](N)c3ccccc3)C(=O)N2[C@H]1C(=O)O [AMPICILLIN],–,–,–,16,41,22,–,–,–,3.91,–,–,–,–
Clc1ccccc1C(c1ccccc1)(c1ccccc1)n1ccnc1 [CLOTRIMAZOLE],–,–,12.5,–,–,–,40,–,–,–,–,–,–,–
CC1COc2c(N3CCN(C)CC3)c(F)cc3c(=O)c(C(=O)O)cn1c23 (configuration not stated) [OFLOXACIN],1.95,–,–,43,43,32,–,–,7.81,–,–,–,–,–
